Results: paper PMC5453637 (Translational research : the journal of laboratory and …, 2016)
Values joined by “and” are separate entries in the source; they are usually repeats but may differ in a detail not shown here. Equal values may be shown once.

What was measured:
[1] = tested on: enteroids generated from normal human duodenum and jejunum; test: Swelling measurements in human enteroids; assay type: cell-based
Outline: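 Enteroids came from adult duodenal/jejunal endoscopic biopsies, grown on coverglass dishes. Medium was replaced with Advanced DMEM/F12 and cytoplasm labelled with calcein green-AM, 1 h at 37°C. Forskolin was added, […], and/or test compound at 5 μM; test compound went in 10 min before forskolin when combined. Confocal images were taken every 10 min at 37°C, 5% CO2. Result was percent increase in enteroid area over initial area, e.g. at 40 min.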

[2] = cited from earlier work
[3] = tested on: loperamide-induced constipation; test: Loperamide-induced mouse model of constipation; assay type: in vivo, mice
Outline: (§1)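 Female CD1 mice, 8–10 weeks, were made constipated with loperamide 0.3 mg/kg ip or scopolamine 0.5 mg/kg ip. Test compound 10 mg/kg (saline with 5% DMSO and 10% Kolliphor HS 15) or vehicle was given ip or orally, 1 h before or 1 h after the inducer. Mice sat in metabolic cages with food and water. Stool was collected 3 h for weight, pellet number and water content (dried 80°C, 24 h). n=4 mice/group.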

[4] = Stability in simulated gastric fluid; assay type: physicochemical; conditions: 10 μM, pH 2, 37°C, 3 hour
Outline: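 Test compound (10 μM) was incubated 0 or 3 h at 37°C in simulated gastric fluid (NaCl, 0.7% HCl, pH 2). Remaining compound was measured by LC/MS chromatography. n=3.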

[5] = tested on: loperamide-induced constipation; conditions: cited from earlier work
cellular cAMP [6] = conditions: cited from earlier work
CFTR-deficient mice = conditions: cited from earlier work
C3H/HeJ mice = test: Genetic mouse model of chronic constipation; assay type: in vivo
cytoplasmic Ca^2+ = test: Cytoplasmic calcium measurement; assay type: cell-based, rat; conditions: 10 μM, 2 min, added alone
Outline: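 FRT cells were loaded with Fluo-4 NW 48 h after plating. They were pretreated 2 min with 10 μM test compound or vehicle, then given 100 μM ATP as calcium agonist. Cytoplasmic Ca2+ was read as Fluo-4 fluorescence (ex/em 494/516 nm) in a plate reader with syringe pumps.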

human wild-type CFTR [7] = molecular target: T1, human wild-type CFTR (Homo sapiens, UniProt P13569); test: Plate reader assay of CFTR activity; assay type: cell-based; conditions: read-out: EC50 CFTR activation; as stated in abstract
Outline: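 FRT cells co-expressing human wild-type CFTR and YFP-H148Q were plated at 20,000 cells/well and used 24–48 h later. After 3 PBS washes, cells were incubated 10 min with test compound plus 125 nM forskolin. Fluorescence was recorded 2 s at baseline, then 12 s after adding PBS with 137 mM Cl⁻ replaced by I⁻. Initial iodide influx rate came from exponential regression. EC50 was taken from full concentration-dependence data, n=3.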

[8] = In vitro metabolic stability in human liver microsomes; assay type: in vitro ADME; conditions: 1 mM NADPH, 37°C
Outline: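 Test compound was incubated at 37°C for specified times with human liver microsomes (1 mg protein/mL) in 100 mM potassium phosphate with 1 mM NADPH. Samples were chilled on ice and extracted with ice-cold ethyl acetate. Supernatant was dried, redissolved in acetonitrile:water 3:1 and quantified by LC/MS: 5–95% acetonitrile gradient over 16 min, 0.2 mL/min, ESI(+), m/z 100–1500.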

human wild-type CFTR [9] = molecular target: T1, human wild-type CFTR; test: Inside-out patch-clamp; assay type: biochemical; conditions: 1 μM, after submaximal ATP and catalytic subunit of protein kinase A
Outline: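 Inside-out macro-patches were taken from FRT cells stably expressing human wild-type CFTR using large pipette tips (3–5 MΩ). Pipette: 150 mM NMDG-Cl, 3 CaCl2, 2 MgCl2, 10 Na-HEPES, pH 7.3. Test compound (1 μM) followed. Steps of 600 ms ran −100 to +100 mV in 20 mV increments from −60 mV holding, 4 s apart; filtered 1 kHz, sampled 5 kHz. Three experiment sets.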

[10] = tested on: scopolamine-induced constipation; test: Scopolamine-induced mouse model of acute constipation; assay type: in vivo, mice
Outline: as §1

[11] = mice, rapid hepatic metabolism; cited from earlier work
cellular cAMP [12] = test: cAMP immunoassay in FRT cells; assay type: cell-based, rat; conditions: 10 μM, 10 min, alone or with 90 nM forskolin
Outline: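 FRT cells in 12-well plates received vehicle, 10 μM test compound with or without 90 nM forskolin, or 20 μM forskolin alone, for 10 min at 37°C. Cells were lysed by freeze-thaw and centrifuged (600g, 10 min, 4°C). cAMP was measured by immunoassay.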

cellular cGMP = test: cGMP immunoassay in FRT cells; assay type: cell-based, rat; conditions: 10 μM, 10 min
Outline: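 FRT cells received 10 μM test compound or vehicle for 10 min at 37°C. They were lysed by freeze-thaw and cleared by centrifugation (600g, 10 min, 4°C). cGMP was measured by immunoassay.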

human wild-type CFTR [13] = molecular target: T1, human wild-type CFTR; test: Whole-cell patch-clamp in FRT cells; assay type: cell-based
C3H/HeOuJ mice = test: Wild-type control mice; assay type: in vivo; conditions: 10 mg/kg
Outline: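 Female C3H/HeJ (Tlr4 mutant, chronically constipated) and background C3H/HeOuJ mice, 8–11 weeks, were studied as paired animals. They received test compound 10 mg/kg orally in saline with 5% DMSO and 10% Kolliphor HS 15, or vehicle, at zero time, then went into metabolic cages. Stool was collected 4 h for weight, pellet count and water content ([wet − dry]/wet after drying 80°C, 24 h). n=10 mice/group.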

T1 sequence (P13569 whole entry): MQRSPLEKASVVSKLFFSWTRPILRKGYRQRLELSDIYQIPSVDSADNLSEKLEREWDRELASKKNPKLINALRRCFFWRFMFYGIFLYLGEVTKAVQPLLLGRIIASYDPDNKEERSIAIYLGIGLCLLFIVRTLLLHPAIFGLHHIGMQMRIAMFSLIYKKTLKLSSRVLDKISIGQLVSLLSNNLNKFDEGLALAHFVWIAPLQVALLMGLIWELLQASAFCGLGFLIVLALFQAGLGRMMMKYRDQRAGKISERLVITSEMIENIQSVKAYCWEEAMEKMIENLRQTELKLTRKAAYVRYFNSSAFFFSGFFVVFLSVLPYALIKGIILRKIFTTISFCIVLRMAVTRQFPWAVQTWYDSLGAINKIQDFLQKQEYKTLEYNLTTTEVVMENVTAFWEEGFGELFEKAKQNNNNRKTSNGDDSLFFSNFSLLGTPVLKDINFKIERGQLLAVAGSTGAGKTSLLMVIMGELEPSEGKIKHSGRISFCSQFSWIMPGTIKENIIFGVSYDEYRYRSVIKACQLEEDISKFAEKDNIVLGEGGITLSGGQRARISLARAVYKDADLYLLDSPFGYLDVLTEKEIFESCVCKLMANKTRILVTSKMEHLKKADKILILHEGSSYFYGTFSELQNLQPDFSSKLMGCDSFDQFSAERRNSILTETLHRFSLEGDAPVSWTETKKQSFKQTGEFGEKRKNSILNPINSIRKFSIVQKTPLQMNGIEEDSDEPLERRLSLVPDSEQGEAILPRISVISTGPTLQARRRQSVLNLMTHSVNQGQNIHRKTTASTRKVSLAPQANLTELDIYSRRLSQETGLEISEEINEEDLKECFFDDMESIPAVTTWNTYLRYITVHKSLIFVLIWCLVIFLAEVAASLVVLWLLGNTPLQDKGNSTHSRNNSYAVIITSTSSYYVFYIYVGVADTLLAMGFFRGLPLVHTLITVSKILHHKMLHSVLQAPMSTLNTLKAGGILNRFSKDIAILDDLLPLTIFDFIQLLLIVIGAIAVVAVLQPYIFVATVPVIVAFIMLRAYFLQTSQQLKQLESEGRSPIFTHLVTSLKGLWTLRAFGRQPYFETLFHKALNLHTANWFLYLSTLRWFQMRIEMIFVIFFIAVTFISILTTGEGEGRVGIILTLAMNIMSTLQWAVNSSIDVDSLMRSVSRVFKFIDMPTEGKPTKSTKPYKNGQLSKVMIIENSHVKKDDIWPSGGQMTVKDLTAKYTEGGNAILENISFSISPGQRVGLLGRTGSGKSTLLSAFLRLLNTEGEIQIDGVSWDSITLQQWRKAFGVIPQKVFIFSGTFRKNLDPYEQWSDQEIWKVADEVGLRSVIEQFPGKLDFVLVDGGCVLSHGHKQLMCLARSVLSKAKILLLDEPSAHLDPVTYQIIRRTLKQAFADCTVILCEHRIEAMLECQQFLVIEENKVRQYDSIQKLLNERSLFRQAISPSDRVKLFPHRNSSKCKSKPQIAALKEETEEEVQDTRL

Which “Enteroid area, forskolin alone” value ([1]; 0.3 μM forskolin, 40 minutes, human jejunal enteroids) does the source give for `C=C[C@@]1(C)CC(=O)[C@]2(O)[C@@]3(C)[C@@H](O)CCC(C)(C)[C@@H]3[C@H](O)[C@H](OC(C)=O)[C@@]2(C)O1` [forskolin, reference compound] here?
Its value is “small increase in area”.

Which “Blood counts, serum chemistries, and lung water content” value ([2]; chronic oral high-dose, mice) does the source give for `Nc1ccc([N+](=O)[O-])cc1-c1nc2ccccc2n(Cc2ccccc2)c1=O` [CFTRact-J027] here?
The value was “no effect”.

And the Toxicity [2]?
The Toxicity was “showed no toxicity”.

And the “Efficacy on stool parameters, given after development of constipation” value ([3]; 10 mg/kg ip, 1 hour after loperamide 0.3 mg/kg ip)?
Its value is “effective”.

And the “Efficacy on stool parameters, given orally after development of constipation” value ([3]; 10 mg/kg po, 1 hour after loperamide)?
Its value is “not effective”.

What about the “Stability in simulated gastric fluid” value [4] of the same compound?
The value was “no compound degradation”.

And the “Stool output, stool water content, and intestinal transit” value ([5]; acute constipation produced by loperamide)?
Its value is “normalized”.

What about the “ED50 orally administered, loperamide model” value ([5]; oral, mice) of the same compound?
The value was 0.5 mg/kg.

What about the “Cellular cAMP concentration (prior data)” value (cellular cAMP [6]) of the same compound?
The value was “does not elevate cellular cAMP concentration”.

And the “Effect in CFTR-deficient mice” value (CFTR-deficient mice)?
Its value is “no effect”.

What about the Whole-gut transit time (C3H/HeJ mice; 10 mg/kg ip) of the same compound?
Its Whole-gut transit time is “normalized”.

And the “4-hour stool weight, pellet number, and water content” value (C3H/HeJ mice; 10 mg/kg oral)?
Its value is “to the level of wild-type controls”.

And the “Cytoplasmic Ca^2+” value (cytoplasmic Ca^2+)?
The value was “nor did it elevate cytoplasmic Ca^2+”.

What about the EC50 (human wild-type CFTR [7]) of the same compound?
The EC50 was about 0.2 µM.

And the “Elimination half-life in human hepatic microsomes” value ([8]; 1 mg protein/mL, CFTRact-J027 as printed)?
Its value is ~ 35 min and 35 min.

And the “Compound remaining at 60 minutes” value ([8]; human hepatic microsomes)?
Its value is 34%.

What about the “CFTR activity in inside-out patch” value (human wild-type CFTR [9]) of the same compound?
The value was “strongly increased CFTR activity”.

And the “Enteroid size, compound alone” value ([1]; 5 μM, 40 minutes, human jejunal enteroids, no forskolin)?
The value was “Little or no change”.

What about the “Enteroid swelling response to low forskolin after pretreatment” value ([1]; 0.1 or 0.2 μM forskolin, pretreatment 10 minutes with CFTRact-J027, duodenum and jejunum) of the same compound?
Its value is “increased”.

What about the “Swelling response relative to maximal (5 μM) forskolin” value ([1]; human enteroids) of the same compound?
The value was “approximately 50%”.

And the “Efficacy on stool parameters, given after development of constipation” value ([10]; 10 mg/kg ip, 1 hour after scopolamine)?
The value was “effective”.

And the “Efficacy on stool parameters, given orally after development of constipation” value ([10]; 10 mg/kg po, 1 hour after scopolamine)?
Its value is “not effective”.

And the “Stool parameters (3-hour stool weight, pellet number, water content)” value ([10]; 10 mg/kg po, 1 hour before scopolamine 0.5 mg/kg ip)?
Its value is “normalization of stool parameters”.

What about the Duration of effect ([10]; in mice) of the same compound?
Its Duration of effect is 3 to 4 h.

And the “Systemic exposure following oral administration” value [11]?
Its value is “minimal systemic exposure”.

And the “Cellular cAMP” value (cellular cAMP [12])?
Its value is “did not elevate cellular cAMP”.

And the “Cellular cGMP” value (cellular cGMP)?
The value was “did not elevate cellular cGMP”.

And the “Increase of CFTR activity (whole-cell current)” value (human wild-type CFTR [13]; 1 μM extracellular, after 150 nM forskolin (~25% maximal stimulation))?
Its value is “more than 4 fold”.

What about the “Stool parameters or whole-gut transit time in wild-type control mice” value (C3H/HeOuJ mice) of the same compound?
The value was “did not affect”.

With CFTRinh-172 [reference compound] as the compound, how does the “Block of currents activated by forskolin and CFTRact-J027” value (human wild-type CFTR [13]; 10 μM) read?
Its value is “blocked”.
